Test results taken from ChEMBL document CHEMBL3102750 (J Med Chem, 2013).

Tests used:
Cytochrome P450 3A4 = Cytochrome P450 3A4 (Homo sapiens, UniProt P08684); assay: Inhibition of CYP3A4 in human liver microsomes using midazolam as substrate preincubated for 15 mins followed by NADPH addition measured after 8 mins by LC/MS/MS analysis; assay type: ADME
[1] = Fraction unbound in Sprague-Dawley rat brain at 5 uM after 4 hrs by equilibrium dialysis method; assay type: ADME, tissue-based
How it was run: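 Nonspecific binding measured in rat brain homogenate to give unbound fraction in brain (fu,br).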

Plasma = assay: Fraction unbound in cynomolgus monkey plasma at 5 uM after 4 hrs by equilibrium dialysis method; assay type: ADME, cell-free, Macaca fascicularis
How it was run: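 Fraction unbound determined in plasma from rat, cynomolgus monkey and human.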

[2] = target: T1, Muscarinic acetylcholine receptor M5 (Rattus norvegicus, UniProt P08911); assay: Negative allosteric modulation of rat muscarinic acetylcholine receptor M5 expressed in CHO cells assessed as inhibition of acetylcholine-induced calcium mobilization incubated for 150 secs prior to acetylcholine induction by Fluo-4 AM staining-based fluorescence assay; assay type: functional, cell-based
T1 sequence (P08911 whole entry): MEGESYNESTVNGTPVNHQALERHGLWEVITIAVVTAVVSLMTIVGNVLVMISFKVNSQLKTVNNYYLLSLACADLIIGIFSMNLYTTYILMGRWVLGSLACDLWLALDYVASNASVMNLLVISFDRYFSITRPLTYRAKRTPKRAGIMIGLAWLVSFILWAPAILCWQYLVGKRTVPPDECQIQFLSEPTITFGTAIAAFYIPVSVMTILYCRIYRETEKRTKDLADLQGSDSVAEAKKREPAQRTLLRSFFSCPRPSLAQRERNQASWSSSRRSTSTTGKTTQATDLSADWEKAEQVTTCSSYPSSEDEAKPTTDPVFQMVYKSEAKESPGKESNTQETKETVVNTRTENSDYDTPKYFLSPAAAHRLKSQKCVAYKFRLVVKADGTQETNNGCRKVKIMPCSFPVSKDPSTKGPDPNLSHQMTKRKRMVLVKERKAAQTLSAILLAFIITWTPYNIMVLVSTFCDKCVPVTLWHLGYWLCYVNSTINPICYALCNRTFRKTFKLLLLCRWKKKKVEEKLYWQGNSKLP

Chain of Cytochrome P450 3A4 (P08684 whole entry): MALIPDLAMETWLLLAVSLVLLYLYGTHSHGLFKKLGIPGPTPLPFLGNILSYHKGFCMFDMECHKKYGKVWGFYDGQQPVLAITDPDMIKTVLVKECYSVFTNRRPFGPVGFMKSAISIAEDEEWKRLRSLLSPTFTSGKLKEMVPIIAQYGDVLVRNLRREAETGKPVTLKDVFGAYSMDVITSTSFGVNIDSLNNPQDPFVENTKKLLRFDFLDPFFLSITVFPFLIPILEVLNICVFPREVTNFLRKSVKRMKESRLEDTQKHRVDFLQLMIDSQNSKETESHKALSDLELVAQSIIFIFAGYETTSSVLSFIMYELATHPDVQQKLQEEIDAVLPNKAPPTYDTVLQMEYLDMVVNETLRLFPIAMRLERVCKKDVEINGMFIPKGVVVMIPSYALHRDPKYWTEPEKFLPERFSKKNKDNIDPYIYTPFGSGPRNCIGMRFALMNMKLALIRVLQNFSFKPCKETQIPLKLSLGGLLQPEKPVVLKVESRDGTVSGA

IC50 (Cytochrome P450 3A4)	Fu [1]	Fu (Plasma)	IC50 [2]	SMILES
16 µM	0.003	0.001		O=C(c1ccc(F)c(F)c1)N1CCN2C(=O)c3ccccc3[C@@]12c1ccc(Cl)cc1
			2.1 µM	O=C(c1ccc(F)c(F)c1)N1CCN2C(=O)c3ccccc3C12c1ccccc1 (centres undefined)
